Laboratory results taken from PubChem BioAssay AID588762 (The Scripps Research Institute Molecular Screening Center, 2011).
Active and inactive are the calls of the source.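 How the source made its calls: active means fitted IC50 at or below 10 µM in the dose response luciferase test; inactive means IC50 weaker than 10 µM.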

Molecular target: Epstein-Barr virus nuclear antigen 1 (EBNA-1), Human herpesvirus 4
Assay: relief of EBNA-1 Qp promoter repression – cell-based, luciferase, dose response, assay provider data, late-stage follow-up (AID 588762)
Conditions: 293T Qp-promoter luciferase reporter, EBNA-1 repression
How it was run: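 assay system = human 293T cells transiently co-transfected with Qp-promoter luciferase reporter, Flag-tagged EBNA-1 | times = 48 h at 37 °C after plating | technique = luminescence from Steady-Glo luciferase reagent, rising as EBNA-1 repression lifts | read-out basis = concentration giving half-maximal luminescence stimulation, four-parameter sigmoidal fit | controls = empty-vector transfected cells lacking EBNA-1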

Row | IC50 | SMILES
1 | > 148 µM (inactive) | Cc1ccc(C(=O)Nc2nc3cc(Br)ccc3s2)cc1C
2 | > 148 µM (inactive) | Cc1ccc(C(=O)Nc2nc3ccc(Br)cc3s2)cc1C
3 | > 148 µM (inactive) | O=C(CSc1nnnn1-c1ccccc1)c1ccn(CC2CCCO2)c1 (centres undefined)
4 | > 148 µM (inactive) | Cc1cc(C(=O)CSc2nnnn2C)c(C)n1CC1CCCO1 (centres undefined)
5 | > 148 µM (inactive) | COc1cccc2sc(NC(=O)c3ccc(C)c(C)c3)nc12
6 | inactive | Cc1cccc(C(=O)Nc2nc3ccc(S(C)(=O)=O)cc3s2)c1
7 | inactive | CS(=O)(=O)c1ccc2nc(NC(=O)c3ccc(Cl)cc3)sc2c1
8 | > 148 µM (inactive) | CS(=O)(=O)c1ccc2nc(NC(=O)c3ccccc3Cl)sc2c1
9 | > 148 µM (inactive) | Cc1cc(C(=O)CSc2nnnn2-c2ccc(Cl)cc2)c(C)n1CC1CCCO1 (centres undefined)
10 | > 148 µM (inactive) | Cc1cc(C(=O)CSc2nnnn2-c2ccccc2)c(C)n1Cc1cccs1
11 | > 148 µM (inactive) | Cc1cccc(-n2nnnc2SCC(=O)c2cc(C)n(CC3CCCO3)c2C)c1 (centres undefined)
12 | > 148 µM (inactive) | COc1ccccc1C(=O)Nc1nc2ccc(S(C)(=O)=O)cc2s1
13 | inactive | COc1ccc(C(=O)Nc2nc3ccc(S(C)(=O)=O)cc3s2)cc1
14 | > 148 µM (inactive) | Cc1cc(C(=O)CSc2nnnn2-c2cccc(F)c2)c(C)n1CC1CCCO1 (centres undefined)
15 | > 148 µM (inactive) | CS(=O)(=O)c1ccc2nc(NC(=O)c3cccc(F)c3)sc2c1
16 | > 148 µM (inactive) | COc1ccc2sc(NC(=O)c3ccc(C)c(C)c3)nc2c1
17 | > 148 µM (inactive) | CS(=O)(=O)c1ccc2nc(NC(=O)c3ccccc3F)sc2c1
18 | > 148 µM (inactive) | CCn1c(C)cc(C(=O)CSc2nnnn2-c2ccccc2)c1C
19 | > 148 µM (inactive) | Cc1ccccc1C(=O)Nc1nc2ccc(S(C)(=O)=O)cc2s1
20 | > 148 µM (inactive) | CS(=O)(=O)c1ccc2nc(NC(=O)c3cccc(Cl)c3)sc2c1
21 | > 148 µM (inactive) | Cc1ccc(C(=O)Nc2nc3ccc(S(C)(=O)=O)cc3s2)cc1
22 | > 148 µM (inactive) | COCCn1c(C)cc(C(=O)CSc2nnnn2-c2ccccc2)c1C
23 | > 16.4 µM (inactive) | COc1ccc(-n2nnnc2SCC(=O)c2cc(C)n(CC3CCCO3)c2C)cc1 (centres undefined)
24 | > 148 µM (inactive) | Cc1ccccc1-n1nnnc1SCC(=O)c1cc(C)n(CC2CCCO2)c1C (centres undefined)
25 | > 148 µM (inactive) | Cc1ccc(C(=O)Nc2nc3cc(F)ccc3s2)cc1C
26 | > 148 µM (inactive) | COc1ccc2nc(NC(=O)c3ccc(C)c(C)c3)sc2c1
27 | inactive | Cc1cc(C(=O)CSc2nnnn2C2CC2)c(C)n1CC1CCCO1 (centres undefined)
28 | inactive | COc1cccc(C(=O)Nc2nc3ccc(S(C)(=O)=O)cc3s2)c1
29 | inactive | Cc1cc(C(=O)CSc2nnnn2-c2ccccc2)c(C)n1C
